≈ marks a conversion by molar mass, not a printed value. Calls of active or inactive are those of the source. The rule behind the calls is not given here.
Experiments:
Staphylococcus aureus [1] = experiment: Ratio of MIC for Staphylococcus aureus ATCC 29213 after and before 15 serial passages; type: functional
Staphylococcus aureus [2] = experiment: Antibacterial activity against Staphylococcus aureus DM 4001R after 24 hrs by two fold dilution assay; type: functional
Summary of the method: (§1)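 CLSI broth macrodilution in cation-adjusted Mueller-Hinton broth. Compounds were dissolved in DMF and diluted in PBS to a 1000 µg/mL stock, then serially 2-fold diluted in CA-MHB. The inoculum came from colonies on 18-20 h TSA plates (direct colony suspension), adjusted to ~5×10^5 CFU/mL. Incubation was 24 h at 35 °C. MIC is the lowest concentration with no visible growth versus control. Biological replicates.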

Staphylococcus aureus [3] = experiment: Antibacterial activity against methicillin-resistant Staphylococcus aureus DM 21455 after 24 hrs by two fold dilution assay; type: functional; conditions: DM 21455, 24 h; summary of the method: as §1
Staphylococcus aureus [4] = experiment: Antibacterial activity against methicillin-resistant Staphylococcus aureus DM 9808R after 24 hrs by two fold dilution assay; type: functional; summary of the method: as §1
Bacillus cereus = experiment: Antibacterial activity against Bacillus cereus ATCC 11778 after 24 hrs by two fold dilution assay; type: functional; conditions: ATCC 11778, 24 h
Summary of the method: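 Broth macro-dilution per CLSI in cation-adjusted Mueller-Hinton broth; compounds dissolved in DMF, diluted in PBS to 1000 µg/mL stock, then serial 2-fold dilutions in CA-MHB in tubes. Inoculum from 18-20 h TSA colonies (direct colony suspension), adjusted to about 5× 10^5 CFU/mL. MIC read after 24 h at 35 °C as lowest concentration with no visible growth; biological replicates.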

Lipid bilayer [5] = experiment: Induction of membrane damage in DOPE/DOPG large unilamellar vesicles assessed as calcein leakage at compound to lipid ratio of 1:16 after 1 hr by fluorescence assay relative to control
Summary of the method: (§2)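 100 nm calcein-loaded LUVs made by film hydration; lipid content set by total phosphorus assay. DOPC/cholesterol (3:1, w/w) mimics mammalian and DOPE/DOPG (3:1, w/w) bacterial membranes. Compound in DMF added at lipid-to-compound ratio 16 (6.25 µM compound), final DMF limited to 0.5%. Fluorescence monitored at ex 490/em 520 nm for 1 hour; replicated.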

Lipid bilayer [6] = experiment: Induction of membrane damage in DOPC/cholesterol large unilamellar vesicles assessed as calcein leakage at compound to lipid ratio of 1:16 after 1 hr by fluorescence assay relative to control; summary of the method: as §2
Staphylococcus aureus [7] = experiment: Disruption of membrane in Staphylococcus aureus isolate DM4001R assessed as increase in ATP leakage at 4 times MIC after 1 hr by ATP bioluminescent assay relative to control; type: functional
Summary of the method: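 S. aureus DM4001 grown to exponential phase, washed three times in 20 mM PBS (pH 7), resuspended to OD600 0.2. Compound added, suspensions held 1 hour at 37 °C, then centrifuged. Supernatant mixed with luciferase/luciferin enzyme mix; extracellular ATP quantified by luminescence. Replicated.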

Staphylococcus aureus [8] = experiment: Disruption of cytoplasmic membrane in Staphylococcus aureus isolate DM4001R at 2 times MIC after 3000 secs by SYTOX green dye based fluorescence assay; type: functional
Summary of the method: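 Clinical S. aureus isolate DM4001R incubated with SYTOX Green plus compound; membrane permeabilization read as increased fluorescence intensity. Measurements replicated.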

[9] = Selectivity index, ratio of HC50 for New Zealand White rabbit RBC to MIC for Bacillus cereus ATCC 11778
Summary of the method: (§3)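 Ratio of HC50 to MIC. For HC50, fresh New Zealand White rabbit RBCs were pelleted (3000 rpm, 10 min), washed twice in PBS and mixed with serially diluted compounds (in DMF or PBS) at a final 4% v/v. After 60 min at 37 °C and centrifugation, supernatant absorbance was read at 576 nm. % hemolysis was normalised to 2% Triton X-100 (positive) and PBS/DMF (negative). MIC came from CA-MHB broth macrodilution, 24 h at 35 °C.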

[10] = Selectivity index, ratio of HC50 for New Zealand White rabbit RBC to MIC for Staphylococcus aureus DM 4001R; summary of the method: as §3
[11] = Selectivity index, ratio of HC50 for New Zealand White rabbit RBC to MIC for methicillin-resistant Staphylococcus aureus DM 9808R; summary of the method: as §3
[12] = Selectivity index, ratio of HC50 for New Zealand White rabbit RBC to MIC for methicillin-resistant Staphylococcus aureus DM 21455; summary of the method: as §3

Row | SMILES | MIC (Staphylococcus aureus [2]) | MIC (Staphylococcus aureus [3]) | MIC (Staphylococcus aureus [4]) | MIC (Bacillus cereus) | further results
1 | CCn1cc(C(=O)O)c(=O)c2cc(F)c(N3CCNCC3)cc21 [NORFLOXACIN] |  |  |  |  | Ratio (Staphylococcus aureus [1]): 128
2 | COc1c(N2CCNC(C)C2)c(F)cc2c(=O)c(C(=O)O)cn(C3CC3)c12 (centres undefined) [GATIFLOXACIN] |  |  |  |  | Ratio (Staphylococcus aureus [1]): 64
3 | COC(=O)[C@H](CCCNC(=N)N)NC(=O)COc1cc(OC/C=C(\C)CCC=C(C)C)cc2oc3cc(OC/C=C(\C)CCC=C(C)C)cc(OCC(=O)N[C@@H](CCCNC(=N)N)C(=O)OC)c3c(=O)c12 | 25 µg/mL (≈ 25.3 µM) | > 50 µg/mL | 50 µg/mL (≈ 50.5 µM) | > 50 µg/mL | 
4 | CC(C)=CCOc1cc(O)c2c(=O)c3c(O)cc(OCC=C(C)C)cc3oc2c1 | > 50 µg/mL | > 50 µg/mL | > 50 µg/mL | > 50 µg/mL | 
5 | COC(=O)[C@H](CCCNC(=N)N)NC(=O)[C@H](CCCNC(=N)N)NC(=O)COc1cc(OC/C=C(\C)CCC=C(C)C)cc2oc3cc(OC/C=C(\C)CCC=C(C)C)cc(OCC(=O)N[C@@H](CCCNC(=N)N)C(=O)N[C@@H](CCCNC(=N)N)C(=O)OC)c3c(=O)c12 | 25 µg/mL (≈ 19.2 µM) | 25 µg/mL (≈ 19.2 µM) | 25 µg/mL (≈ 19.2 µM) | 25 µg/mL (≈ 19.2 µM) | 
6 | COC(=O)[C@H](CCCCN)NC(=O)COc1cc(OCC=C(C)C)cc2oc3cc(OCC=C(C)C)cc(OCC(=O)N[C@@H](CCCCN)C(=O)OC)c3c(=O)c12 | 12.5 µg/mL (≈ 15.7 µM) | 6.25 µg/mL (≈ 7.84 µM) | 12.5 µg/mL (≈ 15.7 µM) | 6.25 µg/mL (≈ 7.84 µM) | Activity (Lipid bilayer [5]): 48.2%; Activity (Lipid bilayer [6]): < 20%; Activity (Staphylococcus aureus [7]): 106.7%; Activity (Staphylococcus aureus [8]): Active
7 | CC(C)=CCOc1cc(OCC(=O)N[C@@H](CCCNC(=N)N)C(N)=O)c2c(=O)c3c(OCC(=O)N[C@@H](CCCNC(=N)N)C(N)=O)cc(OCC=C(C)C)cc3oc2c1 | 12.5 µg/mL (≈ 15.2 µM) | 6.25 µg/mL (≈ 7.59 µM) | 6.25 µg/mL (≈ 7.59 µM) | 12.5 µg/mL (≈ 15.2 µM) | 
8 | COC(=O)[C@H](CCCNC(=N)N)NC(=O)COc1cc(OCC=C(C)C)cc2oc3cc(OCC=C(C)C)cc(OCC=C(C)C)c3c(=O)c12 | 1.56 µg/mL (≈ 2.25 µM) | 0.78 µg/mL (≈ 1.13 µM) | 1.56 µg/mL (≈ 2.25 µM) | 1.56 µg/mL (≈ 2.25 µM) | Selectivity Index [9]: 21 to 42; Selectivity Index [10]: 21 to 42; Selectivity Index [11]: 21 to 42; Selectivity Index [12]: 21 to 42

Source: ChEMBL document CHEMBL4052597, “Symmetrically Substituted Xanthone Amphiphiles Combat Gram-Positive Bacterial Resistance with Enhanced Membrane Selectivity” (J Med Chem, 2017)
